From ChEMBL document CHEMBL1629475, “Synthesis of new chalcone derivatives containing a rhodanine-3-acetic acid moiety with potential anti-bacterial activity” (2010)
In brackets after ≈: the same amount, converted by molar mass. Activity calls are given as the source filed them. No cut-off for these calls is given here.

Key:
Streptococcus mutans [1] = assay: Antibacterial activity against Streptococcus mutans KCTC 3065 after 20 hrs by twofold serial dilution technique; type: functional; settings: KCTC 3065, 20 h
How it was run: (§1)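 Inoculum was 10⁵ CFU/mL, and MIC was read after incubation at 37 °C for 20 h. Oxacillin and norfloxacin were the positive controls.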

Escherichia coli [2] = assay: Antibacterial activity against Escherichia coli 1356 after 20 hrs by twofold serial dilution technique; type: functional; settings: Escherichia coli, 1356, 20 h
How it was run: (§2)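 Inoculum was 10⁵ CFU/mL. MIC was read after 20 h at 37 °C. The MRSA and QRSA strains were multidrug-resistant clinical isolates. Oxacillin and norfloxacin served as positive controls.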

Escherichia coli [3] = assay: Antibacterial activity against Escherichia coli 1356 at 64 ug/ml; type: functional, organism-based
Staphylococcus aureus [4] = assay: Antibacterial activity against Staphylococcus aureus KCTC 503 after 20 hrs by twofold serial dilution technique; type: functional; settings: KCTC 503, 20 h; how it was run: as §2
Streptococcus mutans [5] = assay: Antibacterial activity against Streptococcus mutans KCTC 3289 after 20 hrs by twofold serial dilution technique; type: functional; settings: KCTC 3289, 20 h; how it was run: as §1
Escherichia coli [6] = assay: Antibacterial activity against Escherichia coli 1924 after 20 hrs by twofold serial dilution technique; type: functional; settings: Escherichia coli, 1924, 20 h; how it was run: as §2
Staphylococcus aureus [7] = assay: Antibacterial activity against Staphylococcus aureus KCTC 209 after 20 hrs by twofold serial dilution technique; type: functional; settings: KCTC 209, 20 h; how it was run: as §2
Escherichia coli [8] = assay: Antibacterial activity against Escherichia coli 1924 at 64 ug/ml; type: functional, organism-based
Staphylococcus aureus [9] = assay: Antibacterial activity against Staphylococcus aureus RN 4220 after 20 hrs by twofold serial dilution technique; type: functional; settings: RN 4220, 20 h; how it was run: as §2
Staphylococcus aureus [10] = assay: Antibacterial activity against Staphylococcus aureus MRSA CCARM 3506 after 20 hrs by twofold serial dilution technique; type: functional; settings: MRSA CCARM 3506, 20 h; how it was run: as §2
Staphylococcus aureus [11] = assay: Antibacterial activity against Staphylococcus aureus MRSA CCARM 3167 after 20 hrs by twofold serial dilution technique; type: functional; settings: MRSA CCARM 3167, 20 h; how it was run: as §2
Staphylococcus aureus [12] = assay: Antibacterial activity against Staphylococcus aureus QRSA CCARM 3519 after 20 hrs by twofold serial dilution technique; type: functional; settings: QRSA CCARM 3519, 20 h; how it was run: as §2
Staphylococcus aureus [13] = assay: Antibacterial activity against Staphylococcus aureus QRSA CCARM 3505 after 20 hrs by twofold serial dilution technique; type: functional; settings: QRSA CCARM 3505, 20 h; how it was run: as §2
Streptococcus mutans [14] = assay: Antibacterial activity against Streptococcus mutans KCTC 3065 at 64 ug/ml; type: functional, organism-based
Staphylococcus aureus [15] = assay: Antibacterial activity against Staphylococcus aureus KCTC 209 at 64 ug/ml; type: functional, organism-based
Streptococcus mutans [16] = assay: Antibacterial activity against Streptococcus mutans KCTC 3289 at 64 ug/ml; type: functional, organism-based
Staphylococcus aureus [17] = assay: Antibacterial activity against Staphylococcus aureus KCTC 503 at 64 ug/ml; type: functional, organism-based
Staphylococcus aureus [18] = assay: Antibacterial activity against Staphylococcus aureus RN 4220 at 64 ug/ml; type: functional, organism-based

Row | SMILES | MIC (Streptococcus mutans [1]) [µg/mL] | MIC (Escherichia coli [2]) [µg/mL] | Activity (Escherichia coli [3]) | MIC (Staphylococcus aureus [4]) [µg/mL] | MIC (Streptococcus mutans [5]) [µg/mL] | MIC (Escherichia coli [6]) [µg/mL] | MIC (Staphylococcus aureus [7]) [µg/mL] | Activity (Escherichia coli [8]) | MIC (Staphylococcus aureus [9]) [µg/mL] | MIC (Staphylococcus aureus [10]) [µg/mL] | MIC (Staphylococcus aureus [11]) [µg/mL] | MIC (Staphylococcus aureus [12]) [µg/mL] | MIC (Staphylococcus aureus [13]) [µg/mL] | Activity (Streptococcus mutans [14]) | Activity (Staphylococcus aureus [15]) | Activity (Streptococcus mutans [16]) | Activity (Staphylococcus aureus [17]) | Activity (Staphylococcus aureus [18])
1 | O=C(O)CN1C(=O)/C(=C\c2ccc(/C=C/C(=O)c3cccc(F)c3)cc2)SC1=S | 64 (≈ 150 µM) | > 64 | inactive | 64 (≈ 150 µM) | 64 (≈ 150 µM) | > 64 | 64 (≈ 150 µM) | inactive | 64 (≈ 150 µM) |  |  |  |  |  |  |  |  | 
2 | O=C(O)CN1C(=O)/C(=C\c2ccc(/C=C/C(=O)c3cccc(Br)c3)cc2)SC1=S | 8 (≈ 16.4 µM) | > 64 | inactive | 8 (≈ 16.4 µM) | 8 (≈ 16.4 µM) | > 64 | 8 (≈ 16.4 µM) | inactive | 8 (≈ 16.4 µM) | 8 (≈ 16.4 µM) | 8 (≈ 16.4 µM) | 8 (≈ 16.4 µM) | 8 (≈ 16.4 µM) |  |  |  |  | 
3 | O=C(O)CN1C(=O)/C(=C\c2ccc(/C=C/C(=O)c3ccc(Br)cc3)cc2)SC1=S | 4 (≈ 8.19 µM) | > 64 | inactive | 4 (≈ 8.19 µM) | 4 (≈ 8.19 µM) | > 64 | 4 (≈ 8.19 µM) | inactive | 4 (≈ 8.19 µM) | 4 (≈ 8.19 µM) | 4 (≈ 8.19 µM) | 4 (≈ 8.19 µM) | 4 (≈ 8.19 µM) |  |  |  |  | 
4 | CCn1cc(C(=O)O)c(=O)c2cc(F)c(N3CCNCC3)cc21 [NORFLOXACIN] | 1 (≈ 3.13 µM) | 16 (≈ 50.1 µM) |  | 2 (≈ 6.26 µM) | 1 (≈ 3.13 µM) | 16 (≈ 50.1 µM) | 4 (≈ 12.5 µM) |  | 2 (≈ 6.26 µM) | 4 (≈ 12.5 µM) | 8 (≈ 25.1 µM) | > 64 | > 64 |  |  |  |  | 
5 | O=C(O)CN1C(=O)/C(=C\c2ccc(/C=C/C(=O)c3cccc(Cl)c3)cc2)SC1=S | 64 (≈ 144 µM) | > 64 | inactive | 64 (≈ 144 µM) | 64 (≈ 144 µM) | > 64 | 64 (≈ 144 µM) | inactive | 64 (≈ 144 µM) |  |  |  |  |  |  |  |  | 
6 | O=C(O)CN1C(=O)/C(=C\c2ccc(/C=C/C(=O)c3ccccc3F)cc2)SC1=S | > 64 | > 64 | inactive | > 64 | > 64 | > 64 | > 64 | inactive | > 64 |  |  |  |  | inactive | inactive | inactive | inactive | inactive
7 | COc1ccc(C(=O)/C=C/c2ccc(/C=C3/SC(=S)N(CC(=O)O)C3=O)cc2)cc1 | 64 (≈ 146 µM) | > 64 | inactive | 64 (≈ 146 µM) | 64 (≈ 146 µM) | > 64 | 64 (≈ 146 µM) | inactive | 64 (≈ 146 µM) |  |  |  |  |  |  |  |  | 
8 | Cc1ccc(C(=O)/C=C/c2ccc(/C=C3/SC(=S)N(CC(=O)O)C3=O)cc2)cc1 | 64 (≈ 151 µM) | > 64 | inactive | 64 (≈ 151 µM) | 64 (≈ 151 µM) | > 64 | 64 (≈ 151 µM) | inactive | 64 (≈ 151 µM) |  |  |  |  |  |  |  |  | 
9 | O=C(O)CN1C(=O)/C(=C\c2ccc(/C=C/C(=O)c3ccccc3)cc2)SC1=S | 64 (≈ 156 µM) | > 64 | inactive | 32 (≈ 78.1 µM) | 64 (≈ 156 µM) | > 64 | 32 (≈ 78.1 µM) | inactive | 32 (≈ 78.1 µM) |  |  |  |  |  |  |  |  | 
10 | O=C(O)CN1C(=O)CSC1=S [RHODANINE-3-ACETIC ACID] | > 64 | > 64 | inactive | > 64 | > 64 | > 64 | > 64 | inactive | > 64 |  |  |  |  | inactive | inactive | inactive | inactive | inactive
11 | CC(=O)Nc1ccc(C(=O)/C=C/c2ccc(/C=C3/SC(=S)N(CC(=O)O)C3=O)cc2)cc1 | > 64 | > 64 | inactive | > 64 | > 64 | > 64 | > 64 | inactive | > 64 |  |  |  |  |  |  |  |  | 
